Screening results (PubChem BioAssay)
TAG inh: inhibitors of triacylglycerol accumulation, primary screen, cell-based, uHTS, fluorescence, H9c2. 0.66% of 230,000 active. AID 651582, 2012. inhibition, % at 12.5 µM. H9c2 cells, Nile Red lipid (TAG) fluorescence; cells loaded with 200 µM oleic acid;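 active = pattern-corrected inhibition of lipid staining of at least 50% with the nuclear-stain viability signal not falling by more than 50%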
MT1-MMP act inh: blockers of MT1-MMP proenzyme processing, primary screen, HT1080 RFP-PRO-GFP cells, GFP/RFP fluorescence | GFP/RFP ratio fluorescence, overnight; percent of plate control window, DMSO zero | 0.061% of 360,000 active | GFP/RFP ratio change, % at 20 µM;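 active = GFP/RFP ratio change of at least 30% with cell ATP level not reduced by more than half and red fluorescence within 50% of control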
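Assay system: HT1080 cells carrying an RFP-PRO-GFP reporter | Dosing: Single dose of 20 µM compound, 1% DMSO final | Incubation: Cells overnight before dosing, compound overnight, 37 °C, 5% CO2 | Evaluation: GFP/RFP fluorescence ratio | Control set: DMSO and RFP-L50D-GFP cell wells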
Efflux pump inh: inhibitors of Candida efflux pumps in yeast, primary screen, S. cerevisiae, Nile Red, multiplex; inhibition, % at 10 µM; 0.44% of 330,000 active; S. cerevisiae Candida pump triplex;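 active = plate passing quality check with inhibition over a set limit, or well fluorescence over plate mean plus 4 SD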;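 also: Nile Red retained in pooled yeast measured as flow cytometry median fluorescence; higher means more Nile Red kept so more efflux inhibition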
sPLA2-III inh: human group III sPLA2 inhibitors, primary screen, biochemical, QFRET, BODIPY PC-A2 liposome substrate | 0.56% of 370,000 active | Group 3 secretory phospholipase A2 (Homo sapiens), Q9NZ20 | QFRET BODIPY PC-A2 liposome hydrolysis, fluorescence | inhibition, % at 12.2 µM;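 active = inhibition above mean plus 3 SD of compounds lying within the high and low control bounds, cut at about 19% in these data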
Target sequence (Q9NZ20 whole entry, looked up): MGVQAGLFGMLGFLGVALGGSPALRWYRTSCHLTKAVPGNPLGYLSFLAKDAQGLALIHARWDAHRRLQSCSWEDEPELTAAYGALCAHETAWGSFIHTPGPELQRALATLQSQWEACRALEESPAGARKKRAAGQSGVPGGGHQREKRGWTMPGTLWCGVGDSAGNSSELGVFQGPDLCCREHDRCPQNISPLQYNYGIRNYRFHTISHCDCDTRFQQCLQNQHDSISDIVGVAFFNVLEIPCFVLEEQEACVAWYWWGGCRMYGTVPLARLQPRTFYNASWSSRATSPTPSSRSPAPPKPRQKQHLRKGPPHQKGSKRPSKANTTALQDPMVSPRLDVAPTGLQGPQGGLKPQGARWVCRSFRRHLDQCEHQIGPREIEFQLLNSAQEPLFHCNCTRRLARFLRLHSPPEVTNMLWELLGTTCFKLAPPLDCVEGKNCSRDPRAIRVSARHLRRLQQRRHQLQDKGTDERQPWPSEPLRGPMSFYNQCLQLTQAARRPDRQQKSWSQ
sPLA2 confirm: human group III sPLA2 inhibitors, confirmation, biochemical, QFRET, triplicate; shares compounds with sPLA2-III inh; recombinant hGIII-sPLA2, BODIPY PC-A2 QFRET fluorescence; inhibition, % at 12.2 µM; 34% of 2,000 active;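 active = mean inhibition across triplicates above the hit cutoff set in the earlier primary screen, cut at about 19% in these data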
BODIPY interf: 535nm fluorescence optical interference, confirmation, artefact control for HGIII-sPLA2 inhibitor project, biochemical, QFRET | 8.5% of 2,000 active | BODIPY FL product fluorescence interference | shares compounds with sPLA2-III inh | inhibition, % at 12.2 µM;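 active = average inhibition above the solvent-only control mean plus 3 SD, cut at about 6% in these data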
BODIPY interf DR: 535nm fluorescence optical interference, dose response, artefact control for HGIII-sPLA2 inhibitor project, biochemical, QFRET. shares compounds with sPLA2-III inh. 240 tested, under 10 active. IC50, µM. BODIPY FL product fluorescence interference, cell-free;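 active = IC50 at or below 10 µM; inactive = IC50 above 10 µM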
Each line names hits and unclear results; the compound was inactive in the other large screens (follow-up assays come after a bar, where shown). A selection: hits, their analogues and other compounds. The true share with any hit is near 1.3%.

Cc1ccc(C)c(NC(=O)NNC(=O)c2cc3occc3[nH]2)c1	none (no result: TAG inh)
Cc1cc(C)c2sc(NNC(=O)C3COc4ccccc4O3)nc2c1 (configuration not stated)	sPLA2-III inh 28 | sPLA2 confirm 31 | BODIPY interf inactive | BODIPY interf DR inactive
COC(=O)c1ccc(Sc2ccc(C)cc2)c(N)c1	none (no result: TAG inh)
S=c1[nH]c(-c2ccccc2)cn1/N=C/c1ccc(Br)cc1	none
C/C(=N\NC(=O)c1nn(C)c(C)c1Br)c1ccc(NC(=O)c2ccoc2C)cc1	none (no result: TAG inh)
Cc1onc(-c2ccccc2)c1-c1n[nH]c(=S)n1-c1ccccc1Cl	sPLA2-III inh 19 (no result: TAG inh) | sPLA2 confirm 23 | BODIPY interf inactive
CCCc1nnc2n1N=C(c1ccc(OC)c(OC)c1)CS2	sPLA2-III inh 20 (no result: TAG inh) | sPLA2 confirm inactive | BODIPY interf inactive
Cn1c(=O)c(=O)n(C)c2cc(N3CCCCC3)c(NS(=O)(=O)c3ccc([N+](=O)[O-])cc3)cc21	sPLA2-III inh 21 (no result: TAG inh) | sPLA2 confirm inactive | BODIPY interf inactive
Cc1nc2ccccc2n1CSc1ccccc1	sPLA2-III inh 21 (no result: TAG inh) | sPLA2 confirm inactive | BODIPY interf inactive
OC1CCN(c2cc(-c3ccccc3)nc3cc(-c4ccc(F)cc4)nn23)CC1	none (no result: TAG inh)
COC(=O)C1=C(C)NC(C)=C(C(=O)OC)C1c1ccccn1	sPLA2-III inh 22 (no result: TAG inh) | sPLA2 confirm inactive | BODIPY interf inactive
CCOC(=O)[C@@]12CN(C(=O)OC(C)(C)C)CC=C1N(Cc1ccc(OC)cc1)C(=O)[C@H]2CC(=O)NCCCCc1ccccc1	none (no result: TAG inh, MT1-MMP act inh, Efflux pump inh)
COCCn1c(SCc2ccc(F)cc2)nc2ccccc2c1=O	none
Oc1ccc(/C=N/N(Cc2ccccc2)c2ccccc2)c(O)c1O	sPLA2-III inh 20 (no result: Efflux pump inh) | sPLA2 confirm 30 | BODIPY interf 7.4
COC(=O)c1cc2c(c3c4cc(F)ccc4n(S(=O)(=O)c4ccccc4)c13)C(=O)N(Cc1ccco1)C2	none (no result: TAG inh, MT1-MMP act inh, Efflux pump inh)
O=C(Oc1cc(=O)n2ccccc2n1)c1ccccc1	none (no result: TAG inh)
Cc1cccc(NC(=O)c2cc([N+](=O)[O-])ccc2N2CCCCC2)n1	none
CC1CCc2c(sc3ncnc(SCC(=O)N(C)C4CCS(=O)(=O)C4)c23)C1 (configuration not stated)	none
CCN(CC)c1ccc(-c2nc3cnccn3c2NC2CCCC2)cc1	sPLA2-III inh 21 | sPLA2 confirm 27 | BODIPY interf inactive
O=C(Nc1ccc(Cl)c(Cl)c1)Nc1cc(C(=O)NC2CC2)ccc1Cl	none (no result: TAG inh, MT1-MMP act inh, sPLA2-III inh)
O=S(=O)(NNc1ncc(C(F)(F)F)cc1Cl)c1ccc(F)cc1F	sPLA2-III inh 27 | sPLA2 confirm 30 | BODIPY interf 29
Cc1nn(CC(=O)NNC(=S)Nc2ccccc2)c(C)c1[N+](=O)[O-]	sPLA2-III inh 20 (no result: TAG inh) | sPLA2 confirm 22 | BODIPY interf inactive
O=c1ccn(Cc2ccccc2)c2ccccc12	none
Oc1ccc(-c2cnc3c(Nc4cccc(OC(F)(F)C(F)F)c4)nccn23)cc1	none (no result: Efflux pump inh)
Cc1cc(S(=O)(=O)N2CCN=C2c2ccccc2)c(Cl)cc1Cl	none (no result: TAG inh)
O=S(=O)(Cc1ccc(Cl)cc1)N1CCCC1	sPLA2-III inh 21 (no result: TAG inh) | sPLA2 confirm inactive | BODIPY interf inactive
CCn1c(=N)n(CC(=O)c2ccc(Br)s2)c2ccccc21	none
CC(C1CC1)N(Cc1ccccc1)C(=S)Nc1cccc(C(F)(F)F)c1 (configuration not stated)	sPLA2-III inh 21 (no result: TAG inh) | sPLA2 confirm inactive | BODIPY interf inactive
Cc1ccc(-c2cnc(C(O)c3cc(C)cc(C)c3)[nH]2)cc1 (configuration not stated)	none (no result: Efflux pump inh)
O=C(CSCc1c(F)cccc1Cl)NNC(=S)NC1CCCCC1	sPLA2-III inh 21 | sPLA2 confirm inactive | BODIPY interf inactive
O=C(COC(=O)/C=C/c1cccc(Cl)c1)NCCC1=CCCCC1	none (no result: TAG inh)
CCOC(=O)c1c(C)[nH]c(C(=O)N/N=C/c2cc([N+](=O)[O-])ccc2O)c1C	sPLA2-III inh 24 (no result: TAG inh) | sPLA2 confirm inactive | BODIPY interf 6.1
O=C1CC(c2ccccc2)c2cc(O)ccc2O1 (configuration not stated)	none (no result: TAG inh)
COC(=O)Cn1c2ccccc2c(=O)n1C(C)C	sPLA2-III inh 20 (no result: TAG inh, Efflux pump inh) | sPLA2 confirm inactive | BODIPY interf inactive
Cc1ccc(C=Nn2c(-c3n[nH]c4c3CCC4)n[nH]c2=S)o1	sPLA2-III inh 21 (no result: TAG inh, MT1-MMP act inh, Efflux pump inh) | sPLA2 confirm inactive | BODIPY interf inactive
CCOC(=O)c1ccc2c(c1)C(=O)N(C1CCCCC1)C2=O	sPLA2-III inh 20 (no result: TAG inh) | sPLA2 confirm inactive | BODIPY interf inactive
O=C(COC(=O)/C=C/c1ccc(Cl)cc1)NCCC1=CCCCC1	sPLA2-III inh 21 (no result: TAG inh) | sPLA2 confirm inactive | BODIPY interf inactive
O=C(Nc1ccccc1)Oc1ccccc1N1CCOCC1	none
CCOC(=O)N1CCC(N2C(=O)c3ccc(C(=O)O)cc3C2=O)CC1	none
COc1ccc(C)cc1NC(=O)NNC(=O)c1cc2ccccc2cc1O	none (no result: MT1-MMP act inh)
O=c1[nH]n(Cc2ccccc2)c2ccccc12	sPLA2-III inh 20 (no result: TAG inh) | sPLA2 confirm inactive | BODIPY interf inactive
CCCCCN=C(N)N/N=C/c1c[nH]c2ccc(OC)cc12	sPLA2-III inh 28 | sPLA2 confirm 40 | BODIPY interf inactive
CCOC(=O)c1cc(CC)sc1/N=C/C1=C(O)CC(C)(C)CC1=O	sPLA2-III inh 23 (no result: TAG inh) | sPLA2 confirm inactive | BODIPY interf inactive
CC1(C)CC(=O)C(N=Nc2ccc(C(F)(F)F)cc2[N+](=O)[O-])=C(O)C1	sPLA2-III inh 20 | sPLA2 confirm inactive | BODIPY interf inactive
O=C(O)c1ccccc1-c1ccccc1C(=O)Nc1ccccc1	none
